Test results: publication PMC10755797 (The Journal of Biological Chemistry, 2023)
Where “and” joins values, the source holds several entries; their conditions need not be identical. Equal values may be shown once. Entries after “also recorded” stand apart in the source; their conditions may differ.

Columns and labels:
[1] = In vivo metabolite identification by LC-MS in plasma, colon and feces; conditions: mice, 10 mg/kg MMT3-72 orally, 6 h
JAK1 = JAK1 (Homo sapiens, UniProt P23458); experiment: Kinase-Glo Max kinase assay, purified enzyme; assay type: biochemical
JAK2 = JAK2 (Homo sapiens, UniProt O60674); experiment: Kinase-Glo Max kinase assay, purified enzyme; assay type: biochemical
JAK3 = biological target: T1, JAK3 (Homo sapiens, UniProt P52333); experiment: Kinase-Glo Max kinase assay, purified enzyme; assay type: biochemical
T1 sequence (P52333 1-1124): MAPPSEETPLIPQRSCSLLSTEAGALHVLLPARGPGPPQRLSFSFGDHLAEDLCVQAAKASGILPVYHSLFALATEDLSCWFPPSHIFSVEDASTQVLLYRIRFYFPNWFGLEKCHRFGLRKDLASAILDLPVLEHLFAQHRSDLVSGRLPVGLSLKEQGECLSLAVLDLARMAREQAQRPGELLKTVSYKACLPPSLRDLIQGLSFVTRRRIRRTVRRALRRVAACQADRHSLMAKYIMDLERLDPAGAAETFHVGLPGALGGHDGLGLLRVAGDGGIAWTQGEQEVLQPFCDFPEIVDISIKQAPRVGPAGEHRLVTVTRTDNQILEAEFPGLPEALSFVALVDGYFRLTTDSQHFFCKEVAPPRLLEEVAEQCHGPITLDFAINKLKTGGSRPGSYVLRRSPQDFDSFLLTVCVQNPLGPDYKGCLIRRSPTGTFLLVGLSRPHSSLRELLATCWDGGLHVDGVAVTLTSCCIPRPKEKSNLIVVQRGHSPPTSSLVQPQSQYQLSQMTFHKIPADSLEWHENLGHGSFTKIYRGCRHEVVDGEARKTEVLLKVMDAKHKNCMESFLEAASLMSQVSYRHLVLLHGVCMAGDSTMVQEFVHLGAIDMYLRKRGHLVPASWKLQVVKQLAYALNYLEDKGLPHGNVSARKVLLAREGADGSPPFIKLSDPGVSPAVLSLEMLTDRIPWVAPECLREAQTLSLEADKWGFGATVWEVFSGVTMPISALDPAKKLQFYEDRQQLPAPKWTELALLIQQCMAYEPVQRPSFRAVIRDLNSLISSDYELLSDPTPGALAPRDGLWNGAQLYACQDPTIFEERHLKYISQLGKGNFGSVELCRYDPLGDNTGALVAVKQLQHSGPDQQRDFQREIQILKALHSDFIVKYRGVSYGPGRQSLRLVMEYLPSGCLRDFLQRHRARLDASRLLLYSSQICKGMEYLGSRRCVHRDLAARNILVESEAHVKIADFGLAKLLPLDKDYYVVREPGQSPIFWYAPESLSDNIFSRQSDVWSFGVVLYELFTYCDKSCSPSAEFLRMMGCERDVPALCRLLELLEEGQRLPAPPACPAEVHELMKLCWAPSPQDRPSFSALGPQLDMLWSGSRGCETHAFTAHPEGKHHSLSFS

TYK2 = TYK2 (Homo sapiens, UniProt P29597); experiment: Kinase-Glo Max kinase assay, purified enzyme; assay type: biochemical
[2] = In vitro conversion of MMT3-72 to MMT3-72-M2 by colon contents; assay type: in vitro ADME, mice
Method in brief: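 Fresh colon contents from female C57BL/6 mice (6–8 weeks) were suspended at 10% (w/v) in PBS as an azoreductase source, or boiled to deactivate. Test compound at 0.1 mM final was shaken at 1000 rpm, 37 °C. Aliquots at 0, 1, 2, 4, 6, 24 and 48 h were diluted 10-fold and extracted with acetonitrile. Parent and released metabolite were quantified by LC-MS/MS.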

[3] = Pharmacokinetic study in mice; assay type: in vivo
Method in brief: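 Female C57BL/6 mice (6–8 weeks) were dosed orally at 10 mg/kg in the pH-adjusted beta-cyclodextrin/hyaluronic acid/PBS vehicle. Sacrifice at 0.5, 2, 4, 12 and 24 h; cardiac blood for plasma; intestinal tissue homogenized in PBS to 10%; intestinal contents homogenized in PBS. Parent and metabolite were measured by LC-MS/MS (C18, 0.1% formic acid water/acetonitrile gradient, 0.4 ml/min). Detection limit 2 ng/ml or 2 ng/g. n = 3, mean ± SD.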

DSS-induced colitis [4] = experiment: DSS-induced colitis in mice: DAI score, colon length; assay type: in vivo; conditions: for improvement of DAI score or disease severity: 1 mg/kg orally every other day; for mice that developed moderate colitis / mice that developed severe colitis: n = 10
Method in brief: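 Female C57BL/6 mice (6–8 weeks), randomized; 3% DSS in distilled water for 5 days, with water-only controls. Test compound or reference JAK inhibitor was given by oral gavage every other day in a pH-adjusted vehicle (80% v/v beta-cyclodextrin:water 1:4, 15% hyaluronic acid, 5% PBS); vehicle-only group. Stool consistency and occult blood were scored daily as DAI 0–3. Colon length was measured at sacrifice on day 5. Mean ± SD; ANOVA with Tukey.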

DSS-induced colitis [5] = experiment: H&E staining of colon tissues, DSS-induced colitis; assay type: in vivo, mice
phosphorylation of STAT3 = experiment: Western blot of colon tissues: STAT3 and phosphorylated STAT3; assay type: in vivo, mice; conditions: DSS-induced colitis, oral MMT3-72
Method in brief: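 Colon tissue came from the DSS colitis study. It was rinsed in cold PBS, homogenized in RIPA buffer, sonicated and centrifuged; protein was measured by BCA. 200 μg total protein per group underwent SDS electrophoresis and transfer to PVDF. Blots were probed overnight at 4 °C with antibodies to JAK2, STAT3, phospho-STAT3 (Tyr705) and GAPDH, then HRP secondary for 1 h at room temperature, and imaged.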

[6] = single oral dose of radiolabeled fedratinib ref 21; cited from earlier work
[7] = 10 mg/kg orally every other day

Chain of JAK2 (O60674 whole entry): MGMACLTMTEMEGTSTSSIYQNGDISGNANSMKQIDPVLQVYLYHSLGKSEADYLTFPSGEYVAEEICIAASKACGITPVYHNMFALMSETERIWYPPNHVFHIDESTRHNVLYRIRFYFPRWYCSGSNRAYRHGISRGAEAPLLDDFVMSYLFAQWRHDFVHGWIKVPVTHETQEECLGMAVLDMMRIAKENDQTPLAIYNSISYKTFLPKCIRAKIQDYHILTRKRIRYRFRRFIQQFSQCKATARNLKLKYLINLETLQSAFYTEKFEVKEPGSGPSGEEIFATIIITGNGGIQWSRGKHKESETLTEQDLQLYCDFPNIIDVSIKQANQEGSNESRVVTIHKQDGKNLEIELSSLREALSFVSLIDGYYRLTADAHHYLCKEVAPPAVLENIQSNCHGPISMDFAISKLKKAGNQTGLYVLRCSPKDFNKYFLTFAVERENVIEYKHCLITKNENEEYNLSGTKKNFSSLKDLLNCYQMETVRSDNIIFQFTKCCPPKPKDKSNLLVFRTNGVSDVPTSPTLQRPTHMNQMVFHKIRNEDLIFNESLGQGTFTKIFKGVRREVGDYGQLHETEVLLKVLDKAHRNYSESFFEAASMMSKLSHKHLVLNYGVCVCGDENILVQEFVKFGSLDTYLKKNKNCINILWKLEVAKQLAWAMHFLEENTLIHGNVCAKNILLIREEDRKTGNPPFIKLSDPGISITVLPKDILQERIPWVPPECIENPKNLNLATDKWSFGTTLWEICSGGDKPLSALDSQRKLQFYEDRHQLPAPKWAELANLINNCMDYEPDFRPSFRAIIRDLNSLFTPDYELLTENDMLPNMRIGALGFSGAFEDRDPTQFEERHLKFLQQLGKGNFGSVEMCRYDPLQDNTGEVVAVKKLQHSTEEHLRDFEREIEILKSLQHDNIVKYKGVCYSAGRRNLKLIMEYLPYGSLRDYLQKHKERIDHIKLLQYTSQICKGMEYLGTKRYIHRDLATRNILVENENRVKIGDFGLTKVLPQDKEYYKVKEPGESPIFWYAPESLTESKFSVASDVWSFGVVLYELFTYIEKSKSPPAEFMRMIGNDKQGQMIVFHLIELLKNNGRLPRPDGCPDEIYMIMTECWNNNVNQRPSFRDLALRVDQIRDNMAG
Chain of TYK2 (P29597 whole entry): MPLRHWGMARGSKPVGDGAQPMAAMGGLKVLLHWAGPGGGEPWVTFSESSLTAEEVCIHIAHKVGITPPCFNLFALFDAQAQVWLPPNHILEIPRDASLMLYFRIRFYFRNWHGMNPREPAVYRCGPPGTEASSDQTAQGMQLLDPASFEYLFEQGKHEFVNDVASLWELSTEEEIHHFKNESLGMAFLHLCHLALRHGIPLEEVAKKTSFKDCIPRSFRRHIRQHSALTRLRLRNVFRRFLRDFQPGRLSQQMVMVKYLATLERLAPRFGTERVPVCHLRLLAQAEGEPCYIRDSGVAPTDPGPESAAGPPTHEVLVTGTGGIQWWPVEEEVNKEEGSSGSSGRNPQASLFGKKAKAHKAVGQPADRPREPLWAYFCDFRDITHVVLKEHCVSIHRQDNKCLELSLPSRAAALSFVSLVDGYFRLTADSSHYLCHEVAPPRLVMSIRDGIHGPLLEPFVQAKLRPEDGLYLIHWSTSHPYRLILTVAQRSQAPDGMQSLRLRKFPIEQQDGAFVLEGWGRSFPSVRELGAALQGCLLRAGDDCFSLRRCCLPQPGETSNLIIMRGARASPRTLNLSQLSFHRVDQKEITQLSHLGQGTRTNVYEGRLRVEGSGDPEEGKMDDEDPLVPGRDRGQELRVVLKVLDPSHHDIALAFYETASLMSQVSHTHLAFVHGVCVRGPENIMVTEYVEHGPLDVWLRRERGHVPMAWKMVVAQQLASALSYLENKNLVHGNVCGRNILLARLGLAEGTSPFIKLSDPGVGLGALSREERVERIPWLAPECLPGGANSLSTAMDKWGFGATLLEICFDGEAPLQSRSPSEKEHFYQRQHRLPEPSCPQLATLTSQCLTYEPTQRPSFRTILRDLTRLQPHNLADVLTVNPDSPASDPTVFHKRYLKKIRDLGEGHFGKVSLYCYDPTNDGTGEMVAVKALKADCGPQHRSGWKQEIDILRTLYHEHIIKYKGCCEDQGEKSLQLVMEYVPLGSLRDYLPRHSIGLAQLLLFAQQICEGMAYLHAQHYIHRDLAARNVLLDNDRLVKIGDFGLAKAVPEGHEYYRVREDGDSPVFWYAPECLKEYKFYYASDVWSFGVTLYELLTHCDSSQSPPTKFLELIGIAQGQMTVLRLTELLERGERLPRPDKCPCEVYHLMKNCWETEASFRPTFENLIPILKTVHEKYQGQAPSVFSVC
Chain of JAK1 (P23458 whole entry): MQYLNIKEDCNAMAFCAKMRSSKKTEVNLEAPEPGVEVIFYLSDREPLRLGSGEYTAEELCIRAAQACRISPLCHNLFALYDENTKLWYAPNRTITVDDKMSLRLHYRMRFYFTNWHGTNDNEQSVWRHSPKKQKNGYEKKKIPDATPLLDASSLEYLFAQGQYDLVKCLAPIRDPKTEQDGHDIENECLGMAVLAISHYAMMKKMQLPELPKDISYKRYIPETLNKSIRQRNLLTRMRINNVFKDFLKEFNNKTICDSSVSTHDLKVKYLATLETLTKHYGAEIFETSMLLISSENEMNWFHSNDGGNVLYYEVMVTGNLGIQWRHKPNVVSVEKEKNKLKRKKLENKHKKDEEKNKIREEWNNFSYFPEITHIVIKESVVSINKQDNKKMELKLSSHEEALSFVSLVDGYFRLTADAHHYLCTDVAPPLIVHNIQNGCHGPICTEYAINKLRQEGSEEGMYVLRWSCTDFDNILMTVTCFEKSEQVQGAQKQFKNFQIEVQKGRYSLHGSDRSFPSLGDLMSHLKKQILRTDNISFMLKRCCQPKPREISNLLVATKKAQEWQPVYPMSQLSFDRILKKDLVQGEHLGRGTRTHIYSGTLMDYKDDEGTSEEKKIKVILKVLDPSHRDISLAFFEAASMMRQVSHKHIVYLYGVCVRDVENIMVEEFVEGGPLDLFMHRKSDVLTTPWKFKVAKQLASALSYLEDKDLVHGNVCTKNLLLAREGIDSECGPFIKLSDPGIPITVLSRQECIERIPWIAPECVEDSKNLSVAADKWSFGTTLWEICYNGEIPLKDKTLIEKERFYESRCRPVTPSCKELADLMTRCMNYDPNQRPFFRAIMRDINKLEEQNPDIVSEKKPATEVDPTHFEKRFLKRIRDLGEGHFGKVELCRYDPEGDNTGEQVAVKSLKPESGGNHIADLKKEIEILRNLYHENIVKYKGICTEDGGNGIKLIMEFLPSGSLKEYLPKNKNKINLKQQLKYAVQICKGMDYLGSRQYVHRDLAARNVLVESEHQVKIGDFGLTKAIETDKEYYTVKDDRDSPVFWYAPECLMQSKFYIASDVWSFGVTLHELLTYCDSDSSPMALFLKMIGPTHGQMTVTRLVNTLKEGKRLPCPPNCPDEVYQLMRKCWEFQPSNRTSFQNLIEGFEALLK

Row | SMILES | where detected (plasma, colon tissues, feces), in words [1] | IC50 (JAK1; Enzyme IC50 JAK1, 0.1 mM ATP) | IC50 (JAK2; Enzyme IC50 JAK2, 0.1 mM ATP) | IC50 (JAK3) | IC50 (TYK2; Enzyme IC50 TYK2, 0.1 mM ATP) | improvement of DAI score or disease severity (DSS-induced colitis [4]) | improvement of DAI score vs DSS-induced colitis (DSS-induced colitis [4]; 5 mg/kg orally every other day) | recovery of colon length from DSS-induced colitis (DSS-induced colitis [4]; 10 mg/kg) | improvement of DAI score vs DSS-induced colitis (DSS-induced colitis [4]; [7]) | mice that developed severe colitis (DSS-induced colitis [4]; 10 mg/kg) | epithelial loss and infiltration of immune cells (H&E) (DSS-induced colitis [5]; 5 mg/kg) | epithelial loss and infiltration of immune cells (H&E) (DSS-induced colitis [5]; 10 mg/kg) | further results
1 | Cc1cnc(Nc2ccc(OCCOc3ccc(/N=N/c4ccc(C(=O)NCCC(=O)O)cc4)cc3C(=O)O)cc2)nc1Nc1cccc(S(=O)(=O)NC(C)(C)C)c1 [MMT3-72, (E)-2-(2-(4-((4-((3-(N-(tertbutyl)sulfamoyl)phenyl)amino)-5-methylpyrimidin-2-yl)amino)phenoxy)ethoxy)-5-((4-((2-carboxyethyl)carbamoyl)phenyl)diazenyl)benzoic acid] | only detected in the feces | 368 nM | 630 nM | 5240 nM | 4700 nM | did not improve DAI score or disease severity | 5 fold | recovered the colon length | 10 fold | no mice | reduced epithelial loss and decreased infiltration of immune cells | reduced epithelial loss and decreased infiltration of immune cells | stability in heat-deactivated colon contents ([2]; boiled colon contents, aqueous environment): most MMT3-72 remained intact; MMT3-72 metabolized ([2]; fresh colon contents, within 48 h of incubation): more than 90%; detection in colon/GI tissue or systemic circulation/plasma ([3]; mice, 10 mg/kg MMT3-72 orally): not detected; mice that developed moderate colitis (DSS-induced colitis [4]; 5 mg/kg): 10%; mice that developed severe colitis (DSS-induced colitis [4]; 5 mg/kg): no mice; mice that developed moderate colitis (DSS-induced colitis [4]; 10 mg/kg): no mice; phosphorylation of STAT3 in colon tissue (phosphorylation of STAT3): effectively inhibit the phosphorylation of STAT3; also recorded: inhibited the phosphorylation of STAT3
2 | Cc1cnc(Nc2ccc(OCCN3CCCC3)cc2)nc1Nc1cccc(S(=O)(=O)NC(C)(C)C)c1 [fedratinib] |  |  |  |  |  |  |  |  |  |  |  |  | excreted in feces unchanged [6]: 23%; fedratinib-derived radioactivity excreted in feces [6]: ~77%
3 | Cc1cnc(Nc2ccc(OCCO)cc2)nc1Nc1cccc(S(=O)(=O)NC(C)(C)C)c1 [MMT3-72-M2, N-(tert-butyl)-3-((2-((4-(2-hydroxyethoxy)phenyl)amino)-5methylpyrimidin-4-yl)amino)benzenesulfonamide] | only detected in the colon tissues and the feces with limited detection in the plasma | 10.8 nM | 26.3 nM | 329 nM | 91.6 nM |  |  |  |  |  |  |  | IC50 (JAK1; IC50 JAK1 expressed in ng/ml, converted from nM): ~10.6 nM; IC50 (JAK2; IC50 JAK2 expressed in ng/ml, converted from nM): ~25.7 nM; IC50 (TYK2; IC50 TYK2 expressed in ng/ml, converted from nM): ~89.3 nM; formation of MMT3-72-M2 from MMT3-72 ([2]; fresh colon contents): readily converted from MMT3-72; concentration at 12 h ([3]; female, C57BL/6, mouse, colon tissue, po, 10 mg/kg): 131 ng/g and ~285 nM; duration of effective concentrations in colon tissue ([3]; mice, 10 mg/kg MMT3-72 orally): 12 h; Cmax in plasma ([3]; mice, 10 mg/kg MMT3-72 orally, 10 mg/kg): < 8 ng/mL; time after which undetectable in plasma ([3]; mice, 10 mg/kg MMT3-72 orally, limit of detection 2 ng/ml): 4 h
4 | C[C@@H]1CCN(C(=O)CC#N)C[C@@H]1N(C)c1ncnc2[nH]ccc12 [tofacitinib, reference compound] |  |  |  |  |  | did not improve DAI score or disease severity | did not show any improvement in DAI score | recovered the colon length | showed improvement in DAI score | 10% | did not show improvement in epithelial cell loss and infiltration of immune cells | moderate improvement | 
